Measurements taken from ChEMBL document CHEMBL3400072, “Synthesis, biological evaluation and docking analysis of a new series of methylsulfonyl and sulfamoyl acetamides and ethyl acetates as potent COX-2 inhibitors” (Bioorg Med Chem, 2015).
Activity calls are given as the source filed them. No cut-off for these calls is given here.

Key:
Mus musculus [1] = assay: Analgesic activity in Swiss albino mouse model assessed as reduction of acetic acid-induced writhes at 10 mg/kg, po administered 30 mins prior to acetic acid challenge measured after 5 mins for 10 mins relative to vehicle-treated control; assay type: functional; parameters: scale not given: the % may be the effect or the level left
Summary of the method: (§1)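 Male Swiss albino mice (23–25 g), standard diet and water ad libitum, 23 °C, 12 h light/dark cycle. Oral dosing (1–40 mg/kg range), with carboxymethylcellulose (CMC) as vehicle, 30 min before ip injection of 0.6% acetic acid (10 mL/kg). Stretching movements counted for 10 min, beginning 5 min after acetic acid. Results given as writhe count and % reduction versus vehicle-treated mice.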

Mus musculus [2] = assay: Analgesic activity in Swiss albino mouse model assessed as reduction of acetic acid-induced writhes at 3 mg/kg, po administered 30 mins prior to acetic acid challenge measured after 5 mins for 10 mins relative to vehicle-treated control; assay type: functional; parameters: scale not given: the % may be the effect or the level left; summary of the method: as §1
[3] = biological target: T1, Prostaglandin G/H synthase 2 (Homo sapiens) (UniProt P35354); settings: at 10 µM
T1 sequence (whole entry): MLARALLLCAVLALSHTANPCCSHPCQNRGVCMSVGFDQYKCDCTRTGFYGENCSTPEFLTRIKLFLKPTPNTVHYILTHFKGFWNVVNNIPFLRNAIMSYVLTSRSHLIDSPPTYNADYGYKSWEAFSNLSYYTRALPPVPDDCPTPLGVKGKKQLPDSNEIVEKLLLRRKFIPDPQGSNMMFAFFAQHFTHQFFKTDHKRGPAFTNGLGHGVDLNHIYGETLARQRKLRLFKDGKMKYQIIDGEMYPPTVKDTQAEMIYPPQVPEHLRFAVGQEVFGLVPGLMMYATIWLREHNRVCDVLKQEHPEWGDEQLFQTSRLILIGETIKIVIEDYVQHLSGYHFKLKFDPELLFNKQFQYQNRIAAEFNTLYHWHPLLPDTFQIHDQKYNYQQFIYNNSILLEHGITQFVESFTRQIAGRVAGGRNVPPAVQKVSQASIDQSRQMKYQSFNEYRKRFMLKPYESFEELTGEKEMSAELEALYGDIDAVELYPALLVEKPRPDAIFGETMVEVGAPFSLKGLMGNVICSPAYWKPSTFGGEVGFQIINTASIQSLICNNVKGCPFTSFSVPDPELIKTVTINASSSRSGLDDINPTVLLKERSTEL

Mus musculus [4] = assay: Analgesic activity in Swiss albino mouse model assessed as reduction of acetic acid-induced writhes at 30 mg/kg, po administered 30 mins prior to acetic acid challenge measured after 5 mins for 10 mins relative to vehicle-treated control; assay type: functional; parameters: scale not given: the % may be the effect or the level left; summary of the method: as §1
[5] = biological target: T2, Prostaglandin G/H synthase 2 (Homo sapiens, UniProt P35354); assay: Inhibition of human recombinant COX2 using […] as substrate after 10 mins by EIA
T2 sequence (P35354 whole entry): T1 sequence (whole entry)

[6] = biological target: T3, Prostaglandin G/H synthase 1 (Ovis aries) (UniProt P05979); settings: at 10 µM
T3 sequence (whole entry): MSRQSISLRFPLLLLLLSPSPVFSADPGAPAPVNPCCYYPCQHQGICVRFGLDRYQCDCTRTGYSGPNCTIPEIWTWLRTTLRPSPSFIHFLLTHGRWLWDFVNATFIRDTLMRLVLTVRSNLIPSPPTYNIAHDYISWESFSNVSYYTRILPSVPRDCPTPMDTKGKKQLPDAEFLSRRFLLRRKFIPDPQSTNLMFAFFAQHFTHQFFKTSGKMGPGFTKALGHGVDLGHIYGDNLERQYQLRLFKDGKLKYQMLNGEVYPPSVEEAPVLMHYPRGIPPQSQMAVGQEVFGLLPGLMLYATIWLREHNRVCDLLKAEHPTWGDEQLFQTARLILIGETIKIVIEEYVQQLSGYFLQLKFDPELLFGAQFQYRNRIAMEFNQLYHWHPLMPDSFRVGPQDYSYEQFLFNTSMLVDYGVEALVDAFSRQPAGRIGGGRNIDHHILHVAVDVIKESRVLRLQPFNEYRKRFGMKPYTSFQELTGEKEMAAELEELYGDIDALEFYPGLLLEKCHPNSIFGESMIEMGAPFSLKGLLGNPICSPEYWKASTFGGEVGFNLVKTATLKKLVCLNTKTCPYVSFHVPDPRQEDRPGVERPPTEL

Mus musculus [7] = assay: Analgesic activity in Swiss albino mouse model assessed as reduction of acetic acid-induced writhes at 40 mg/kg, po administered 30 mins prior to acetic acid challenge measured after 5 mins for 10 mins relative to vehicle-treated control; assay type: functional; parameters: scale not given: the % may be the effect or the level left; summary of the method: as §1
Mus musculus [8] = assay: Analgesic activity in Swiss albino mouse model assessed as reduction of acetic acid-induced writhes at 20 mg/kg, po administered 30 mins prior to acetic acid challenge measured after 5 mins for 10 mins relative to vehicle-treated control; assay type: functional; parameters: scale not given: the % may be the effect or the level left; summary of the method: as §1
Mus musculus [9] = assay: Analgesic activity in po dosed Swiss albino mouse model assessed as reduction of acetic acid-induced writhes administered 30 mins prior to acetic acid challenge measured after 5 mins for 10 mins relative to vehicle-treated control; assay type: functional, organism-based; summary of the method: as §1

SMILES | Activity (Mus musculus [1]) [%] | Activity (Mus musculus [2]) [%] | inhibition [3] [%] | Activity (Mus musculus [4]) [%] | IC50 [5] [µM] | inhibition [6] | Activity (Mus musculus [7]) [%] | Activity (Mus musculus [8]) [%] | Activity (Mus musculus [9])
CCCNC(=O)Cc1cc(-c2ccc(S(C)(=O)=O)cc2)n(-c2ccc(F)cc2)c1C | 29.9 | 10.2 | 65 | – | – | – | – | – | –
CCCNC(=O)Cc1cc(-c2ccc(S(N)(=O)=O)cc2)n(-c2ccc(F)cc2)c1C | 8.3 | 3.9 | 62 | 39.1 | – | – | – | – | –
Cc1c(CC(=O)O)cc(-c2ccc(S(N)(=O)=O)cc2)n1-c1cccc(F)c1 | 9.5 | – | 65 | – | – | – | – | – | –
Cc1c(CC(=O)NC(C)C)cc(-c2ccc(S(C)(=O)=O)cc2)n1-c1ccc(F)cc1 | 12.2 | – | 95 | 48.7 | 4.91 | 36% | – | – | –
Cc1ccc(-c2cc(C(F)(F)F)nn2-c2ccc(S(N)(=O)=O)cc2)cc1 [CELECOXIB] | 57.4 | – | – | – | – | – | – | – | –
Cc1c(CC(=O)O)cc(-c2ccc(S(N)(=O)=O)cc2)n1-c1ccc(F)cc1 | 16.9 | – | 65 | – | – | – | 49.1 | 33.1 | –
CCCNC(=O)Cc1cc(-c2ccc(S(N)(=O)=O)cc2)n(-c2cccc(F)c2)c1C | – | – | 96 | 12.2 | 5.78 | inactive | – | – | –
CCOC(=O)Cc1cc(-c2ccc(S(N)(=O)=O)cc2)n(-c2cccc(F)c2)c1C | 26 | – | 89 | 33.5 | 0.92 | inactive | – | – | –
CCCNC(=O)Cc1cc(-c2ccc(S(C)(=O)=O)cc2)n(-c2cccc(F)c2)c1C | 12.2 | – | 43 | 9.9 | – | – | – | – | –
CCOC(=O)Cc1cc(-c2ccc(S(N)(=O)=O)cc2)n(-c2ccc(F)cc2)c1C | 10.4 | – | 82 | – | 1.07 | inactive | 62.3 | 24.8 | Dose-dependent effect
Cc1c(CC(=O)NC(C)C)cc(-c2ccc(S(N)(=O)=O)cc2)n1-c1cccc(F)c1 | 29.3 | 11.5 | 49 | 31.6 | – | – | – | – | –
Cc1c(CC(=O)NC(C)C)cc(-c2ccc(S(C)(=O)=O)cc2)n1-c1cccc(F)c1 | 3.6 | – | 74 | 25.3 | 7 | – | – | – | –
Cc1c(CC(=O)NC(C)C)cc(-c2ccc(S(N)(=O)=O)cc2)n1-c1ccc(F)cc1 | 36.5 | 16.1 | 48 | 43.7 | – | – | – | – | –
